Results: ChEMBL document CHEMBL1154682, “Discovery of novel benzoxazinones as potent and orally active long chain fatty acid elongase 6 inhibitors” (J Med Chem, 2009)
The source made the active and inactive calls. No cut-off for these calls is given here.

How the values were obtained:
[1] = biological target: T1, Very long chain fatty acid elongase 6 (Homo sapiens, UniProt Q9H5J4); assay: Inhibition of human ELOVL6 expressed in Pichia pastoris using palmitoyl-CoA by long chain fatty acyl-CoA elongation assay
T1 sequence (Q9H5J4 whole entry): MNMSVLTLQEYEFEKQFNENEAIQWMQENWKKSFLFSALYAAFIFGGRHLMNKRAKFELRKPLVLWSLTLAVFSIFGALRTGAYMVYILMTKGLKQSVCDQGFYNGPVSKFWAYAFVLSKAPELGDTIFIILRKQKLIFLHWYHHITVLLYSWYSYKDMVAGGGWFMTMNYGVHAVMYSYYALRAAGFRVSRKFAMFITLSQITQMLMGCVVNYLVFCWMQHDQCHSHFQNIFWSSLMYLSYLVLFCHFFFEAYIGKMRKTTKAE
Method in brief: (§1)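 Microsomes (3 μg) from Pichia pastoris SMD1168 expressing FLAG-tagged human or mouse ELOVL6 were incubated 1 h at 37 °C in 100 mM potassium phosphate pH 6.5 with 40 μM palmitoyl-CoA, 20 μM malonyl-CoA plus [14C]-malonyl-CoA, 500 μM NADPH, 200 μM BSA and 1 μM rotenone. DMSO was 1.0% final. After HCl hydrolysis, filter-retained 14C was counted. IC50 came from nonlinear regression on % of control.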

[2] = Unbound fraction in C57BL/6N mouse plasma; assay type: ADME, cell-free
Method in brief: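 Equilibrium dialysis was run with C57BL/6N mouse plasma adjusted to pH 7.4 and spiked with 1 μM compound, dialysed against PBS for 6 h at 37 °C. Both sides were analysed by LC-MS/MS. Unbound fraction = Cf/Cp × 100. Mean of n = 3.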

[3] = biological target: T2, Very long chain fatty acid elongase 6 (Mus musculus, UniProt Q920L5); assay: Inhibition of mouse ELOVL6 expressed in Pichia pastoris using palmitoyl-CoA by long chain fatty acyl-CoA elongation assay; method in brief: as §1
T2 sequence (Q920L5 whole entry): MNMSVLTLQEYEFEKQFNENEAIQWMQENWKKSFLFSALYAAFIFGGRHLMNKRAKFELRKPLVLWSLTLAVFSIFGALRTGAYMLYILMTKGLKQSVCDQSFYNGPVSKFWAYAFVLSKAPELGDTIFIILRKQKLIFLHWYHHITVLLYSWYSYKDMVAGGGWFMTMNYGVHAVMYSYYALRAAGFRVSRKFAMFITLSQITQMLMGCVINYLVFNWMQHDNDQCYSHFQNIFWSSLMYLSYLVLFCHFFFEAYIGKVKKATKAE

[4] = biological target: T2, Very long chain fatty acid elongase 6; assay: Inhibition of ELOVL6 in mouse H2.35 cells assessed as elongation index; assay type: cell-based
Method in brief: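 Subconfluent mouse hepatoma H2.35 cells were kept at 33 °C in DMEM with 200 nM dexamethasone and 4% FBS. Lipids were hydrolysed in NaOH at 70 °C, and fatty acids extracted and quantified by radio-HPLC. Elongation index = (C18:0 + C18:1) / (C16:0 + C16:1).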

[5] = Plasma concentration in C57BL/6J mouse at 10 mg/kg, po after 2 hrs; assay type: ADME, organism-based; design: dose 10 mg/kg, route oral
Method in brief: (§2)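 Male C57BL/6J mice were given a single oral gavage of 10 mg/kg in 0.5% methylcellulose suspension. Abdominal-vein blood and liver were taken 2 h after dosing. Liver was homogenized in PBS pH 7.4. Plasma and homogenate were deproteinized with ethanol containing internal standard before analysis.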

[6] = Drug level in C57BL/6J mouse liver at 10 mg/kg, po after 2 hrs; assay type: ADME, organism-based; design: dose 10 mg/kg, route oral; settings: read-out: Drug uptake; method in brief: as §2
Mus musculus [7] = assay: Reduction of elongation index of liver lipids in C57BL/6J mouse at 1 mg/kg, po; assay type: functional, organism-based; design: dose 1 mg/kg
Method in brief: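 Male C57BL/6J mice were dosed orally in 0.5% methylcellulose. [1-14C]palmitic acid, 10 μCi/body, was given intraperitoneally 1 h later. Liver was taken 2 h after dosing and saponified in KOH/ethanol at 70 °C. Labelled fatty acids were quantified by radio-HPLC, with elongation index C18/C16 expressed as % of control. Four mice per treatment.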

[8] = Plasma concentration in C57BL/6J mouse at 30 mg/kg, po twice daily after 3 days; assay type: ADME, organism-based; design: dose 30 mg/kg, route oral
Mus musculus [9] = assay: Reduction of elongation index of total fatty acids in C57BL/6J mouse liver at 30 mg/kg, po twice daily for 3 days; assay type: functional, organism-based; design: dose 30 mg/kg
Method in brief: (§3)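 Male C57BL/6J mice received 30 mg/kg orally twice daily for 3 days. Liver and plasma were hydrolysed in NaOH/ethanol with C17:0 internal standard. Fatty acids were derivatized with 2-nitrophenylhydrazine and measured by HPLC-UV at 400 nm. Elongation index (C18/C16) was expressed as % of vehicle control. Six mice per group.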

Mus musculus [10] = assay: Reduction of elongation index of total fatty acids in C57BL/6J mouse plasma at 30 mg/kg, po twice daily for 3 days; assay type: functional, organism-based; design: dose 30 mg/kg; method in brief: as §3
[11] = biological target: T3, Very long chain fatty acid elongase 1 (Homo sapiens, UniProt Q9BW60); assay: Inhibition of human ELOVL1
T3 sequence (Q9BW60 whole entry): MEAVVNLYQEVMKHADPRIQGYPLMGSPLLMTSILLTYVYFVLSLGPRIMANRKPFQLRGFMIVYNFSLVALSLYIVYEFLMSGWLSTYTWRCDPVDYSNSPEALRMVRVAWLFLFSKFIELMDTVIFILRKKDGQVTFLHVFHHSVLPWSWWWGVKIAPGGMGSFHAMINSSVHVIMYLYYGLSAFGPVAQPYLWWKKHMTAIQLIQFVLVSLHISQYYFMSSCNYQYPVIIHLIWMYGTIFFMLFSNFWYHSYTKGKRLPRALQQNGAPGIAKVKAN
Method in brief: (§4)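 Microsomes were prepared from Pichia pastoris SMD1168 expressing FLAG-tagged human or mouse ELOVL. Incubation ran 1 h at 37 °C in 100 mM potassium phosphate pH 6.5 with 200 μM BSA, 500 μM NADPH, 1 μM rotenone, 20 μM malonyl-CoA plus [14C]-malonyl-CoA, and acyl-CoA: ELOVL1 and ELOVL3, 10 μM stearoyl-CoA; ELOVL2, 10 μM arachidonoyl-CoA; ELOVL5, 40 μM arachidonoyl-CoA. DMSO was 1.0% final. Products were acid-hydrolysed and filter-bound radioactivity counted.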

[12] = biological target: T4, Very long chain fatty acid elongase 2 (Homo sapiens, UniProt Q9NXB9); assay: Inhibition of human ELOVL2; method in brief: as §4
T4 sequence (Q9NXB9 whole entry): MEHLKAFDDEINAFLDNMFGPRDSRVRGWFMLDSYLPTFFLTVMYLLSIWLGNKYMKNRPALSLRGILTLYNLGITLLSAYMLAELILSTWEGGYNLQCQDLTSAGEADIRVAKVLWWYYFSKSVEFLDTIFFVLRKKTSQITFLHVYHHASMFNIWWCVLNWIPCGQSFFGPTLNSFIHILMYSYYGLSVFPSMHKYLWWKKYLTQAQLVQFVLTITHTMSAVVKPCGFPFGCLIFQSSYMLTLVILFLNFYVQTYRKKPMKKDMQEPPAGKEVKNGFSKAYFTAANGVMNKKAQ

[13] = biological target: T5, Very long chain fatty acid elongase 3 (Homo sapiens, UniProt Q9HB03); assay: Inhibition of human ELOVL3; method in brief: as §4
T5 sequence (Q9HB03 whole entry): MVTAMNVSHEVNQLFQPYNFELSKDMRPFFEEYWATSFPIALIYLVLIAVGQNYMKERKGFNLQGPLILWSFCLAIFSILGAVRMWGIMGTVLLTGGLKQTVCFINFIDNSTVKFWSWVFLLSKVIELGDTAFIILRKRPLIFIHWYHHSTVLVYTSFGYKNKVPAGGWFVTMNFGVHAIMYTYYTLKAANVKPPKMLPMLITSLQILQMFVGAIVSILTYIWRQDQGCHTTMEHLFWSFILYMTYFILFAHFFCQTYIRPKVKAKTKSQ

[14] = biological target: T6, Very long chain fatty acid elongase 5 (Homo sapiens, UniProt Q9NYP7); assay: Inhibition of human ELOVL5; method in brief: as §4
T6 sequence (Q9NYP7 whole entry): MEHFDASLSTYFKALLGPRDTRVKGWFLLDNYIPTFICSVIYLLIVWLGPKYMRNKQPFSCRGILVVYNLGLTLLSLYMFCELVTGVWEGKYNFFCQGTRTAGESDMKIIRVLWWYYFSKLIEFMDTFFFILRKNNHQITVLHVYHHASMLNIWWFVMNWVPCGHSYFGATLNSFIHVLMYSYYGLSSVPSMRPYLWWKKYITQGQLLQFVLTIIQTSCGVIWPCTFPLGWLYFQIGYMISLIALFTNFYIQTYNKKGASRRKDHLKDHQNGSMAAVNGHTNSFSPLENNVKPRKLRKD

[15] = biological target: T7, Very long chain fatty acid elongase 3 (Mus musculus, UniProt O35949); assay: Inhibition of mouse ELOVL3; method in brief: as §4
T7 sequence (O35949 whole entry): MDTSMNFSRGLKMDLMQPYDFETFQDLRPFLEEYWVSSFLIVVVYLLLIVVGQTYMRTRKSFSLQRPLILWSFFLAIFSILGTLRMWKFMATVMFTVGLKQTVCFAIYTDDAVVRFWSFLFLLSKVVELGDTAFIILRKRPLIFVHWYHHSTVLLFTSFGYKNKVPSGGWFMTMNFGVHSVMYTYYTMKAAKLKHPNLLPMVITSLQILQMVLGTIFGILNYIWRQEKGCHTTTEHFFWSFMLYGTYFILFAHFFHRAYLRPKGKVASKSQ

[16] = Plasma clearance in Sprague-Dawley rat at 1 mg/kg, iv and 3 mg/kg, po; assay type: ADME, organism-based
Method in brief: (§5)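 Male SD rats, single dose: iv 1 mg/kg in PEG400/EtOH/H2O 50/10/40 or oral gavage 3 mg/kg in 0.5% methylcellulose suspension. Plasma was sampled at multiple time points up to 24 h, deproteinized with ethanol containing internal standard, and assayed. Values are means of n = 3 animals. Bioavailability was taken from AUC0-∞ after iv versus po.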

[17] = Volume of distribution at steady state in Sprague-Dawley rat at 1 mg/kg, iv; assay type: ADME, organism-based; design: dose 1 mg/kg, route intravenous; settings: in vivo, read-out: Vdss; method in brief: as §5
[18] = Half life in Sprague-Dawley rat at 1 mg/kg, iv; assay type: ADME, organism-based; design: dose 1 mg/kg, route intravenous; settings: in vivo; method in brief: as §5
[19] = Cmax in Sprague-Dawley rat at 1 mg/kg, iv and 3 mg/kg, po; assay type: ADME, organism-based; settings: in vivo; method in brief: as §5
[20] = AUC (0 to infinity) in Sprague-Dawley rat at 1 mg/kg, iv and 3 mg/kg, po; assay type: ADME, organism-based; settings: plasma; method in brief: as §5
[21] = Oral bioavailability in Sprague-Dawley rat at 3 mg/kg; assay type: ADME, organism-based; settings: in vivo; method in brief: as §5
[22] = Plasma concentration in C57BL/6J mouse at 30 mg/kg, po after 2 hrs; assay type: ADME, organism-based; design: dose 30 mg/kg, route oral; settings: read-out: Concentration_plasma
Method in brief: (§6)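 Male C57BL/6J mice were given a single oral gavage of 30 mg/kg in 0.5% methylcellulose suspension. Plasma was sampled at 2, 4, 8 and 24 h, deproteinized with ethanol containing internal standard, and assayed. Values are means of n = 3 animals.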

[23] = Plasma concentration in C57BL/6J mouse at 30 mg/kg, po after 4 hrs; assay type: ADME, organism-based; design: dose 30 mg/kg, route oral; settings: read-out: Concentration_plasma; method in brief: as §6
[24] = Plasma concentration in C57BL/6J mouse at 30 mg/kg, po after 8 hrs; assay type: ADME, organism-based; design: dose 30 mg/kg, route oral; settings: read-out: Concentration_plasma; method in brief: as §6
[25] = Plasma concentration in C57BL/6J mouse at 1 mg/kg, po after 2 hrs; assay type: ADME, organism-based; design: dose 1 mg/kg, route oral

O=C(Nc1ccc(F)cc1)OCC1(c2ccccc2)OC(=O)Nc2ccc(Cl)cc21 (stereo not given)
IC50 [1]: > 10 µM

CCC1(COC(=O)Nc2ccc(F)cc2)OC(=O)Nc2ccc(Cl)cc21 (stereo not given)
IC50 [1]: 2.26 µM

O=C1Nc2ccc(Cl)cc2C(CNC(=O)c2ccc(F)cc2)(C(F)(F)F)O1 (stereo not given)
fraction unbound [2]: 0.053

CC(C)C1(COC(=O)Nc2ccc(F)cc2)OC(=O)Nc2ccc(Cl)cc21 (stereo not given)
IC50 [1]: 5.03 µM

O=C1Nc2ccc(-c3ccn[nH]3)cc2[C@](CNC(=O)c2ccc(F)cc2)(C(F)(F)F)O1
IC50 [3]: 14 nM
IC50 [4]: 3.6 nM
fraction unbound [2]: 0.107
concentration at 2 h [5]: 660 nM
concentration at 2 h [6]: 12.5 µM
Activity (Mus musculus [7]): Active
concentration at 72 h [8]: > 540 nM
Activity (Mus musculus [9]): Active
Activity (Mus musculus [10]): inactive
IC50 [11]: 7 µM
IC50 [12]: > 10 µM
IC50 [13]: 130 nM
IC50 [14]: > 10 µM
IC50 [15]: 19 nM
clearance [16]: 11 mL/min/kg
Vd [17]: 0.7 L/kg
half-life [18]: 114 min
Cmax [19]: 2400 nM
AUC(0-inf) [20]: 4.69 µM·h
bioavailability [21]: 30%
concentration at 2 h [22]: 11.7 µM
concentration at 4 h [23]: 3.7 µM
concentration at 8 h [24]: 700 nM
concentration at 2 h [25]: 540 nM

CS(=O)(=O)c1ccc(C(=O)NCC2(C(F)(F)F)OC(=O)Nc3ccc(Cl)cc32)cc1 (stereo not given)
IC50 [1]: > 10 µM

O=C1Nc2ccc(Cl)cc2C(CNC(=O)c2ccc(-c3ccccc3)cc2)(C(F)(F)F)O1 (stereo not given)
IC50 [1]: > 10 µM
